The text below walks through data of ChEMBL document CHEMBL1153581, “Synthesis, antiviral and anticancer activity of some novel thioureas derived from N-(4-nitro-2-phenoxyphenyl)-methanesulfonamide” (Eur J Med Chem, 2009).

Structures are written as SMILES. Converted amounts (≈) assume the structure as drawn. Where only a bound is given, the exact number is not on record here.

Data set [1] relates to HeLa. In words: Cytotoxicity against human HeLa cells assessed as change in cell morphology. It is filed as functional. In short, it runs like this:
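The minimum cytotoxic concentration (MCC) is the concentration causing a microscopically detectable alteration of cell morphology in the uninfected host cell culture.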

For data set [2], the system named is Vesicular stomatitis virus. In words: Antiviral activity against Vesicular stomatitis virus infected in human HeLa cells assessed as protection against virus-induced cytopathogenicity. The data set is classed as functional. On the technique in general: Protection from cytopathic effect is a common read-out in antiviral testing.
The test system of data set [3] is Coxsackievirus B4. In words: Antiviral activity against Coxsackievirus B4 infected in human HeLa cells assessed as protection against virus-induced cytopathogenicity. The data set is classed as functional. The following applies: Enterovirus B.
The test system of data set [4] is Respiratory syncytial virus. In words: Antiviral activity against RSV infected in human HeLa cells assessed as protection against virus-induced cytopathogenicity. It is filed as functional.
In data set [5] the test system is Human respirovirus 3. Description: Antiviral activity against Parainfluenza-3 virus infected in african green monkey Vero cells assessed as protection against virus-induced cytopathogenicity. The data set is classed as functional.
The subject of data set [6] is Mammalian orthoreovirus 1. Description: Antiviral activity against Reovirus 1 infected in african green monkey Vero cells assessed as protection against virus-induced cytopathogenicity. The data set is classed as functional.
Data set [7] relates to Sindbis virus. Description: Antiviral activity against Sindbis virus infected in african green monkey Vero cells assessed as protection against virus-induced cytopathogenicity. It is filed as functional.
The subject of data set [8] is Coxsackievirus B4. Description: Antiviral activity against Coxsackievirus B4 infected in african green monkey Vero cells assessed as protection against virus-induced cytopathogenicity. The data set is classed as functional. As to conditions: Enterovirus B.
In data set [9] the test system is Punta Toro virus. In words: Antiviral activity against Punta Toro virus infected in african green monkey Vero cells assessed as protection against virus-induced cytopathogenicity. It is filed as functional.
Data set [10] can be described thus: Cytotoxicity against african green monkey Vero cells assessed as change in cell morphology. It is filed as cell-based. As to conditions: chlorocebus sabaeus. The method, boiled down: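 Vero cell cultures were used for the broad-spectrum antiviral screen. The MCC endpoint is the lowest concentration that causes a microscopically detectable alteration of cell morphology. Activity was called when 5 × MIC < MCC.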

Data set [11] relates to Human alphaherpesvirus 2. In words: Antiviral activity against Herpes simplex virus 2 infected in HEL cells assessed as protection against in virus-induced cytopathogenicity. It is filed as functional.
Data set [12] concerns Vesicular stomatitis virus. In words: Antiviral activity against sVesicular stomatitis virus infected in HEL cells assessed as protection against virus-induced cytopathogenicity. It is filed as functional.
Data set [13] concerns Human alphaherpesvirus 1. In words: Antiviral activity against acyclovir-resistant thymidine kinase-deficient HSV1 KOS infected in human HEL cells assessed as protection against virus-induced cytopathogenicity. The data set is classed as functional. As to conditions: Human alphaherpesvirus 1, KOS.
Data set [14] is described as follows: Cytotoxicity against HEL cells assessed as change in cell morphology. The data set is classed as cell-based. As to conditions: human. In short, it runs like this:
(§1)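 HEL cell cultures examined under the microscope. Minimal cytotoxic concentration (MCC) is the concentration that causes a microscopically detectable alteration of cell morphology. Compounds were tested at subtoxic concentrations alongside the antiviral tests.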

Data set [15] has as its system Human betaherpesvirus 5. In words: Antiviral activity against Cytomegalovirus AD169 infected in HEL cells assessed as reduction in virus plaque formation. The data set is classed as functional, organism-based. As to conditions: Human betaherpesvirus 5, AD169, HEL. The method, boiled down: (§2)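 Plaque reduction in HEL cells against CMV (AD-169, Davis) or VZV (TK⁺ OKA, TK⁻ 07/1), using a virus input of 20 PFU. EC50 is the concentration that reduced plaque formation by 50%.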

The test system of data set [16] is Cytomegalovirus. Description: Antiviral activity against Cytomegalovirus Davis infected in HEL cells assessed as reduction in virus plaque formation. The following applies: Human betaherpesvirus 5, Davis. It is filed as functional, organism-based. In short, it runs like this:
as §2

Data set [17] relates to Human alphaherpesvirus 3. Description: Antiviral activity against Varicella Zoster Virus OKA infected in HEL cells assessed as reduction in virus plaque formation. The following applies: Human alphaherpesvirus 3, OKA. It is filed as functional, organism-based. In short, it runs like this: as §2
Data set [18] deals with Human alphaherpesvirus 3. Description: Antiviral activity against thymidine kinase deficient Varicella Zoster Virus 07/1 infected in HEL cells assessed as reduction in virus plaque formation. It is filed as functional, organism-based. As to conditions: Human alphaherpesvirus 3, 07/1, HEL. In short, it runs like this: as §2
Data set [19] is described as follows: Cytotoxicity against Cytomegalovirus infected HEL cells assessed as change in cell morphology. It is filed as cell-based. The following applies: human. The method, boiled down:
as §1

Data set [20] in a line: Cytotoxicity against Cytomegalovirus infected HEL cells assessed as reduction in cell growth. As to conditions: human. It is filed as cell-based.
Data set [21] is described as follows: Cytotoxicity against Varicella Zoster Virus infected human […] cells assessed as change in cell morphology. The data set is classed as cell-based.
A short description of data set [22]: Cytotoxicity against Varicella Zoster Virus infected human […] cells assessed as reduction in cell growth. It is filed as cell-based.
The test system of data set [23] is Human alphaherpesvirus 1. In words: Antiviral activity against HSV1 KOS infected in HEL cells assessed as protection against virus-induced cytopathogenicity. The following applies: Human alphaherpesvirus 1, KOS. The data set is classed as functional.

For the compound `Nc1ncnc2c1ncn2C[C@H](O)CO` [(S)-DHPA], the MCC in data set [1] and in data set [10] was greater than 250 µg/mL in each case. Also, the MIC50 in data set [2] is 150 mg/L (≈ 717 µM); in data set [3], 150 mg/L (≈ 717 µM); in [4], greater than 250 mg/L; in [5], 50 mg/L (≈ 239 µM); in data set [6] it was 250 mg/L (≈ 1190 µM); in data set [7], greater than 250 mg/L. Also, the MIC50 in [8] and in data set [9] was greater than 250 mg/L in each case.

In the case of `Nc1nc2c(ncn2COCCO)c(=O)[nH]1` [ACYCLOVIR], the MIC50 in data set [11] was 0.4 mg/L (≈ 1.78 µM); in data set [12], greater than 250 mg/L; in data set [13], 50 mg/L (≈ 222 µM). Besides, the MCC in data set [14] was greater than 250 µg/mL.

For the compound `O=c1[nH]c(=O)n([C@H]2C[C@H](O)[C@@H](CO)O2)cc1/C=C/Br` [BRIVUDINE], the MCC in [1], in data set [14] and in data set [10] was greater than 250 µg/mL each time. The MIC50 in data set [11] was 10 mg/L (≈ 30 µM); in [12], greater than 250 mg/L; in [13] it was greater than 250 mg/L; in data set [2] it was greater than 250 mg/L; in data set [3] it was greater than 250 mg/L; in data set [4] it was greater than 250 mg/L. Besides, the MIC50 in data set [5], in data set [6], in data set [7], in [8] and in data set [9] was greater than 250 mg/L each time.

In the case of `Nc1ccn(C[C@@H](CO)OCP(=O)(O)O)c(=O)n1.O.O` [CIDOFOVIR], the half-maximal effective concentration (EC50) was found to be 0.24 mg/L in data set [15], 0.37 mg/L in data set [16], 0.0095 mg/L in [17] and 12.6 mg/L in data set [18]. In addition, the CC50 in data set [19] was 400 mg/L; in [20], 57 mg/L; in [21], greater than 50 mg/L; in [22], 244 mg/L.

With `Nc1nc2c(ncn2COC(CO)CO)c(=O)[nH]1` [GANCICLOVIR], the MIC50 was 0.032 mg/L (≈ 0.125 µM) in [23], 0.0064 mg/L (≈ 0.0251 µM) in data set [11], greater than 100 mg/L in [12] and 2.4 mg/L (≈ 9.4 µM) in [13]. The MCC in data set [14] was greater than 100 µg/mL. For the same compound, the EC50 was determined as 1.4 mg/L (≈ 5.49 µM) in [15], 1.7 mg/L (≈ 6.66 µM) in [16], 1 mg/L (≈ 3.92 µM) in data set [17] and 15 mg/L (≈ 58.8 µM) in [18]. For the same compound, the CC50 was 400 mg/L (≈ 1570 µM) in data set [19], 80 mg/L (≈ 313 µM) in data set [20], greater than 50 mg/L in data set [21] and 190 mg/L (≈ 744 µM) in data set [22].

Consider `NC(=O)c1ncn([C@@H]2O[C@H](CO)[C@@H](O)[C@H]2O)n1` [RIBAVIRIN], for which the MCC in data set [1], in [14] and in [10] was greater than 250 µg/mL in each case. For the same compound, the MIC50 in [23] is 250 mg/L (≈ 1020 µM); in data set [11] it was 250 mg/L (≈ 1020 µM); in data set [12] it was 150 mg/L (≈ 614 µM); in [13] it was greater than 250 mg/L; in data set [2] it was 30 mg/L (≈ 123 µM); in [3], 150 mg/L (≈ 614 µM). Also, the MIC50 in data set [4] was 50 mg/L (≈ 205 µM); in [5], 150 mg/L (≈ 614 µM); in data set [6], 150 mg/L (≈ 614 µM); in [7], greater than 250 mg/L; in data set [8] it was greater than 250 mg/L; in data set [9] it was 250 mg/L (≈ 1020 µM).

One may read the EC50 as the concentration that produces a half-maximal response. Broadly, the CC50 is the concentration at which the toxic effect on the cells reaches its halfway point.
